Results published in ChEMBL document CHEMBL3808334, “Synthesis and in vitro evaluation of novel triazine analogues as anticancer agents and their interaction studies with bovine serum albumin” (Eur J Med Chem, 2016).

Legend:
Format in all cases: functional
[1] = system: NCI-H522; experiment: Growth inhibition of human NCI-H522 cells assessed as cell growth at 10^-5 M incubated for 48 hrs by sulforhodamine B assay; conditions: NCI-H522, 48 h, read-out: Activity
[2] = Growth inhibition of human SF295 cells assessed as cell growth at 10 uM incubated for 48 hrs by sulforhodamine B assay; conditions: SF-295, 48 h, read-out: Activity
[3] = system: CCRF-CEM; experiment: Growth inhibition of human CCRF-CEM cells incubated for 48 hrs by sulforhodamine B assay
How it was run: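 Leukemia line in the five-dose format: five concentrations from 10-fold or ½-log serial dilutions. Plated at 5,000–40,000 cells per well, preincubated 24 h, then compound added for 48 h at 37 °C, 5% CO₂. Sulforhodamine B absorbance read at 515 nm. Growth is computed against time-zero (Tz) and control (C) readings; GI₅₀ is where [(Ti−Tz)/(C−Tz)]×100 = 50.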

[4] = system: M14; experiment: Growth inhibition of human M14 cells assessed as cell growth at 10^-8 M incubated for 48 hrs by sulforhodamine B assay; conditions: M14, 48 h, read-out: Activity
[5] = Growth inhibition of human OVCAR5 cells assessed as cell growth at 10^-6 M incubated for 48 hrs by sulforhodamine B assay; conditions: OVCAR-5, 48 h, read-out: Activity
[6] = Growth inhibition of human PC3 cells assessed as cell growth at 10^-6 M incubated for 48 hrs by sulforhodamine B assay; conditions: PC-3, 48 h, read-out: Activity
[7] = system: EKVX; experiment: Growth inhibition of human EKVX cells assessed as cell growth at 10^-6 M incubated for 48 hrs by sulforhodamine B assay; conditions: read-out: Activity
How it was run: (§1)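 Cells seeded at 5,000–40,000/well according to doubling time and preincubated 24 h at 37 °C, 5% CO2. Time-zero plates were TCA-fixed. DMSO concentrate was diluted in medium with 50 µg/ml gentamicin to give five concentrations (10-fold or ½ log steps), then exposed 48 h. Cells were TCA-fixed, stained with 0.4% SRB and read at 515 nm. Percent growth was taken against time-zero and control; GI50, TGI and LC50 derived.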

[8] = system: EKVX; experiment: Growth inhibition of human EKVX cells incubated for 48 hrs by sulforhodamine B assay; how it was run: as §1
[9] = Growth inhibition of human ovarian cancer cells incubated for 48 hrs by sulforhodamine B assay; conditions: Cancer cell lines; for CC50: read-out: LC50 (the source's name)
[10] = system: ACHN; experiment: Growth inhibition of human ACHN cells assessed as cell growth at 10^-5 M incubated for 48 hrs by sulforhodamine B assay; conditions: read-out: Activity
How it was run: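 Five-dose assay: five concentrations from 10-fold or ½-log serial dilutions. Cells are plated at 5,000–40,000 per well according to doubling time, grown 24 h, then exposed 48 h at 37 °C, 5% CO₂. Fixed with cold 50% TCA (final addition) for 60 min at 4 °C and stained with 0.4% SRB in 1% acetic acid. Bound dye is solubilized in 10 mM Tris base and read at 515 nm. GI₅₀ is where [(Ti−Tz)/(C−Tz)]×100 = 50, with a time-zero plate as Tz.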

[11] = system: K562; experiment: Growth inhibition of human K562 cells assessed as cell growth at 10^-5 M incubated for 48 hrs by sulforhodamine B assay; conditions: K562, 48 h, read-out: Activity
[12] = system: SK-MEL-2; experiment: Growth inhibition of human SK-MEL-2 cells assessed as cell growth at 10^-5 M incubated for 48 hrs by sulforhodamine B assay; conditions: SK-MEL-2, 48 h, read-out: Activity
[13] = Growth inhibition of human LOXIMVI cells assessed as cell growth at 10^-4 M incubated for 48 hrs by sulforhodamine B assay; conditions: LOX IMVI, read-out: Activity
[14] = system: NCI-H322M; experiment: Growth inhibition of human NCI-H322M cells assessed as cell growth at 10^-5 M incubated for 48 hrs by sulforhodamine B assay; conditions: read-out: Activity
[15] = system: KM12; experiment: Growth inhibition of human KM12 cells assessed as cell growth at 10^-8 M incubated for 48 hrs by sulforhodamine B assay; conditions: KM12, 48 h, read-out: Activity
[16] = system: SK-MEL-28; experiment: Growth inhibition of human SK-MEL-28 cells assessed as cell growth at 10^-7 M incubated for 48 hrs by sulforhodamine B assay; conditions: SK-MEL-28, 48 h, read-out: Activity
[17] = Growth inhibition of human SNB75 cells assessed as cell growth at 10 uM incubated for 48 hrs by sulforhodamine B assay; conditions: SNB-75, 48 h, read-out: Activity
[18] = system: M14; experiment: Growth inhibition of human M14 cells assessed as cell growth at 10^-5 M incubated for 48 hrs by sulforhodamine B assay; conditions: M14, 48 h, read-out: Activity
[19] = Growth inhibition of human SKOV3 cells assessed as cell growth at 10^-7 M incubated for 48 hrs by sulforhodamine B assay; conditions: SK-OV-3, 48 h, read-out: Activity
[20] = system: NCI-H322M; experiment: Growth inhibition of human NCI-H322M cells assessed as cell growth at 10 uM incubated for 48 hrs by sulforhodamine B assay; conditions: read-out: Activity
[21] = system: KM12; experiment: Growth inhibition of human KM12 cells assessed as cell growth at 10^-4 M incubated for 48 hrs by sulforhodamine B assay; conditions: KM12, 48 h, read-out: Activity
[22] = Growth inhibition of human HOP62 cells assessed as cell growth at 10^-8 M incubated for 48 hrs by sulforhodamine B assay; conditions: HOP-62, 48 h, read-out: Activity
[23] = system: NCI-H460; experiment: Growth inhibition of human NCI-H460 cells incubated for 48 hrs by sulforhodamine B assay; conditions: NCI-H460, 48 h
How it was run: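 Cells were plated at 5,000–40,000 per well according to doubling time and preincubated 24 h at 37 °C in 5% CO2; time-zero plates were then TCA-fixed. Five concentrations (10-fold or ½-log dilutions, DMSO stock) were incubated 48 h. Cells were TCA-fixed, stained with 0.4% SRB and read at 515 nm. GI50 was taken where [(Ti−Tz)/(C−Tz)]×100 = 50.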

[24] = system: NCI-H23; experiment: Growth inhibition of human NCI-H23 cells assessed as cell growth at 10 uM incubated for 48 hrs by sulforhodamine B assay; conditions: NCI-H23, 48 h, read-out: Activity
[25] = Growth inhibition of human SW620 cells assessed as cell growth at 10^-6 M incubated for 48 hrs by sulforhodamine B assay; conditions: SW-620, 48 h, read-out: Activity
[26] = read-out: LC50 (the source's name)
[27] = read-out: pLC50 (the source's name) (converted)

Work on Fc1ccc(-c2nc(Nc3ccc(-c4nc5ccccc5[nH]4)cc3)nc(N3CCOCC3)n2)cc1 yielded a growth at 10 µM [1] of -30%, a growth at 10 µM [2] of -63.5% and a GI50 ([3]; read-out: GI50) of 3.11 µM. The CC50 [3, 26] was greater than 100 µM, the TGI ([3]; read-out: TGI) was greater than 100 µM and the GI50 ([3]; read-out: pGI50 (converted)) was 3.09 µM. For the same compound, the CC50 [3, 27] was greater than 100 µM, the TGI ([3]; read-out: pTGI (converted)) was greater than 100 µM and the growth at 0.01 µM [4] was 97%. The growth at 1 µM [5] was 92%, the growth at 1 µM [6] was 93% and the growth at 1 µM [7] was 83%. For the same compound, the GI50 ([8]; read-out: GI50) was 2.6 µM, the LC50 ([8]; read-out: LC50) was greater than 100 µM and the TGI ([8]; read-out: TGI) was greater than 100 µM. It also gave a GI50 ([8]; read-out: pGI50 (converted)) of 2.63 µM, an LC50 ([8]; read-out: pLC50 (converted)) greater than 100 µM and a TGI ([8]; read-out: pTGI (converted)) greater than 100 µM. The GI50 [9] was 2.74 µM, the TGI [9] was 11.5 µM and the CC50 [9] was greater than 100 µM. It also gave a growth at 10 µM [10] of 3%, a growth at 10 µM [11] of -31% and a growth at 10 µM [12] of -35%. The growth at 100 µM [13] was -49%, the growth at 10 µM [14] was 16% and the growth at 0.01 µM [15] was 95%. The growth at 0.1 µM [16] was 91%, the growth at 10 µM [17] was -19.2% and the growth at 10 µM [18] was -62%. It also gave a growth at 0.1 µM [19] of 98%, a growth at 10 µM [20] of 27% and a growth at 100 µM [21] of -37%. It also gave a growth at 0.01 µM [22] of 98%, a GI50 ([23]; read-out: GI50) of 2.48 µM and a CC50 [23, 26] greater than 100 µM. The TGI ([23]; read-out: TGI) was 6.51 µM, the GI50 ([23]; read-out: pGI50 (converted)) was 2.45 µM and the CC50 [23, 27] was greater than 100 µM. The TGI ([23]; read-out: pTGI (converted)) was 6.46 µM, the growth at 10 µM [24] was 11.3% and the growth at 1 µM [25] was 100%.
Compound c1ccc(-c2nc(Nc3ccc(-c4nc5ccccc5[nH]4)cc3)nc(N3CCOCC3)n2)cc1 has a growth at 10 µM [1] of -75%, a growth at 10 µM [2] of -76.4% and a GI50 ([3]; read-out: GI50) of 0.544 µM. For the same compound, the CC50 [3, 26] was greater than 100 µM, the TGI ([3]; read-out: TGI) was 3.12 µM and the GI50 ([3]; read-out: pGI50 (converted)) was 0.55 µM. It also gave a CC50 [3, 27] greater than 100 µM, a TGI ([3]; read-out: pTGI (converted)) of 3.09 µM and a growth at 0.01 µM [4] of 102%. The growth at 1 µM [5] was 112%, the growth at 1 µM [6] was 92% and the growth at 1 µM [7] was 81%. For the same compound, the GI50 ([8]; read-out: GI50) was 1.59 µM, the LC50 ([8]; read-out: LC50) was 7.33 µM and the TGI ([8]; read-out: TGI) was 3.42 µM. The GI50 ([8]; read-out: pGI50 (converted)) was 1.58 µM, the LC50 ([8]; read-out: pLC50 (converted)) was 7.41 µM and the TGI ([8]; read-out: pTGI (converted)) was 3.39 µM. It also gave a GI50 [9] of 1.85 µM, a TGI [9] of 3.88 µM and a CC50 [9] of 6.84 µM. It also gave a growth at 10 µM [10] of -82%, a growth at 10 µM [11] of -54% and a growth at 10 µM [12] of -85%. For the same compound, the growth at 100 µM [13] was -45%, the growth at 10 µM [14] was -79% and the growth at 0.01 µM [15] was 98%. The growth at 0.1 µM [16] was 97%, the growth at 10 µM [17] was -89.7% and the growth at 10 µM [18] was -80%. For the same compound, the growth at 0.1 µM [19] was 104%, the growth at 10 µM [20] was -0.47% and the growth at 100 µM [21] was -86%. It also gave a growth at 0.01 µM [22] of 92%, a GI50 ([23]; read-out: GI50) of 0.822 µM and a CC50 [23, 26] of 6.67 µM. The TGI ([23]; read-out: TGI) was 2.46 µM, the GI50 ([23]; read-out: pGI50 (converted)) was 0.813 µM and the CC50 [23, 27] was 6.61 µM. For the same compound, the TGI ([23]; read-out: pTGI (converted)) was 2.45 µM, the growth at 10 µM [24] was -59% and the growth at 1 µM [25] was 39%.
